Values joined by “and” are separate entries in the source; they are usually repeats but may differ in a detail not shown here. Identical values can stand only once. Records with an inconclusive call do not appear. Active and inactive are the calls of the source.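 How the source made its calls: active means growth-curve midpoint potency at or below a set limit tied to the top tested dose, or full inhibition throughout; inconclusive means flat partial inhibition between 30 and 70%, or poor fit; inactive means the rest.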
system: not listed separately; experiment: fluconazole-treated resistant Candida growth reduction – CaCi-8 resistant strain, dry powder, set 6, antifungal resistance reversal project, dose response (AID 493069); settings: C. albicans CaCi-8 + fluconazole, Alamar Blue, 48 h; at 2.6 µM (top of the series)
In short: (§1)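 System: Candida albicans CaCi-8, fluconazole-resistant clinical isolate. Medium: MOPS-buffered RPMI 1640 defined medium plus Pen/Strep. Times: compound exposure 48 h 37 °C, Alamar Blue 2 h RT. Measured by: Alamar Blue fluorescence, Ex 544/Em 590 nm.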

Structure (SMILES)	growth change, negative = inhibition
COc1ccc2c(c1)c1nc3n(c(=O)c1n2CC(=O)N1CCC(C)CC1)CCS3	-12.4% (inactive)

same assay, conditions: C. albicans CaCi-8 + fluconazole, Alamar Blue, 48 h; at 26 µM (top of the series)

Structure (SMILES)	growth change, negative = inhibition
O=C(Cn1c2ccc(F)cc2c2nc3n(c(=O)c21)CCS3)N1CCCCC1	-17% (inactive)
CCN(CC)C(=O)Cn1c2ccccc2c2nc3n(c(=O)c21)CCS3	10.7% (inactive)
O=C(Cn1c2ccccc2c2nc3n(c(=O)c21)CCCS3)c1ccc(F)cc1	-20.3% (inactive)
CCN(CC)C(=O)Cn1c2ccc(F)cc2c2nc3n(c(=O)c21)CCS3	3.38% (inactive)
O=C(Cn1c2ccc(F)cc2c2nc3n(c(=O)c21)CCS3)N1CCCCCC1	-36.1% (inactive)
O=C(Cn1c2ccc(F)cc2c2nc3n(c(=O)c21)CCS3)N1CCCC1	-25.5% (inactive)
O=C(Cn1c2ccccc2c2nc3n(c(=O)c21)CCS3)NCCc1ccc(Cl)cc1	-16.6% (inactive)

system: C. albicans CaCi-8 + fluconazole, Alamar Blue, 48 h; experiment: as above; settings: not given
In short: as §1

Structure (SMILES)	AC50
O=C(Cn1c2ccccc2c2nc3n(c(=O)c21)CCS3)N1CCCCC1	3.88 µM
CC1CCN(C(=O)Cn2c3ccccc3c3nc4n(c(=O)c32)CCS4)CC1	5.56 µM
O=C(Cn1c2ccccc2c2nc3n(c(=O)c21)CCS3)N1CCOCC1	4.83 µM
O=c1c2[nH]c3ccccc3c2nc2n1CCS2	17.6 µM
O=C(O)Cn1nc(-c2ccccc2)c2ccccc21	> 26 µM (inactive)
CC1CCN(C(=O)Cn2c3ccc(F)cc3c3nc4n(c(=O)c32)CCCS4)CC1	22.9 µM
COC(=O)Cn1nc(-c2ccc(C)cc2)c2ccccc21	13.8 µM
COC(=O)Cn1nc(-c2ccccc2)c2ccccc21	4.99 µM
O=C(Cn1c2ccccc2c2nc3n(c(=O)c21)CCS3)N1CCCC1	1.43 µM and 6.75 µM
O=C(Cn1c2ccccc2c2ccncc21)N1CCCCC1	26.2 µM
COC(=O)Cn1nc(-c2ccc(Cl)cc2)c2ccccc21	15.8 µM
O=c1c2[nH]c3ccc(F)cc3c2nc2n1CCS2	5.76 µM
